Assay results reported in article PMC8358123 (International Journal for Parasitology: Drugs and Drug …, 2021).

Key:
[1] = tested on: T. cruzi Tulahuen CL2 β-galactosidase strain; assay: In vitro activity against T. cruzi intracellular amastigotes in MRC-5SV2 cells; format: cell-based; conditions: Trypanosoma cruzi, MRC-5 SV2, 168 h, read-out: T. cruzi EC50
How it was run: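 Nifurtimox-sensitive Tulahuen CL2 β-galactosidase parasites infected MRC-5SV2 fibroblasts in MEM with 200 mM L-glutamine, 16.5 mM NaHCO3 and 5% inactivated FCS, at 37 °C and 5% CO2. Wells held 4×10^3 cells and 4×10^4 parasites. Test compound was given as ten 4-fold dilutions (top 64 μM, <1% DMSO) for 7 days. CPRG was then added for 4 h at 37 °C and absorbance read at 540 nm. IC50 from % reduction versus untreated-infected controls; mean ± SEM, 2–4 experiments. Benznidazole reference.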

[2] = tested on: T. b. brucei (Squib 427 strain); assay: In vitro activity against T. b. brucei; format: cell-based; conditions: Trypanosoma brucei, read-out: T. b. bruc. EC50
[3] = tested on: T. b. rhodesiense (STIB-900 strain); assay: In vitro activity against T. b. rhodesiense; format: cell-based; conditions: Trypanosoma brucei, read-out: T. b. rhod. EC50
How it was run: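 STIB-900 parasites, axenic in HMI-9 with 10% FBS at 37 °C and 5% CO2, seeded at 4×10^3 parasites/well. Test compound was given as ten 4-fold dilutions (top 64 μM, <1% DMSO). Growth period […], then resazurin added and fluorescence measured after 24 h. IC50 from a sigmoid variable-slope fit versus untreated controls; mean ± SEM, 2–4 experiments. Suramin as reference.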

[4] = MRC-5SV2 cytotoxicity; format: cell-based, human; conditions: human, MRC-5SV2 cells, MRC-5 CC50, MRC-5SV2 cells, 3 days incubation
How it was run: (§1)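 MRC-5SV2 cells (3×10^4 cells/mL) in MEM with Earl's salts, L-glutamine, NaHCO3 and 5% inactivated FCS, at 37 °C and 5% CO2. Exposure to test compound (ten 4-fold dilutions, top 64 μM, <1% DMSO) lasted 3 days. Resazurin was then added for 4 h at 37 °C, with fluorescence read at ex 550/em 590 nm. CC50 from % reduction relative to untreated (100%) and medium-only (0%) controls.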

[5] = PMM cytotoxicity; format: cell-based, mouse; conditions: Swiss, mouse, PMM CC50, primary peritoneal mouse macrophages
[6] = tested on: primary peritoneal mouse macrophages (PMM); assay: PMM cytotoxicity; format: cell-based; conditions: read-out: PMM CC50; primary peritoneal mouse macrophages
[7] = Microsomal stability assay, hamster; format: in vitro ADME; conditions: hamster microsomal (S9) fractions, % remaining parent compound; for remaining at 0 h: 0 min; for remaining at 0.25 h: 15 min; for remaining at 0.5 h: 30 min; for remaining at 1 h: 60 min
[8] = Microsomal stability assay, human; format: in vitro ADME; conditions: pooled human liver microsomes (microsomal (S9) fractions), % remaining parent compound; for remaining at 0 h: 0 min; for remaining at 0.25 h: 15 min; for remaining at 0.5 h: 30 min; for remaining at 1 h: 60 min
[9] = tested on: L. infantum MHOM/MA (BE)/67; format: cell-based, Leishmania infantum; conditions: versus compound 9
How it was run: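 Intracellular amastigotes of hamster spleen origin infected Swiss mouse peritoneal macrophages (elicited 2 days with 2% potato starch), in RPMI-1640 with 5% inactivated FCS, at 37 °C and 5% CO2, 4.5×10^5 parasites/well. Test compound (ten 4-fold dilutions, top 64 μM, <1% DMSO) was added 2 h post-infection. After 5 days, amastigotes/macrophage were counted after 10% Giemsa. IC50 was derived from % reduction versus controls; mean ± SEM, 2–4 experiments. Miltefosine reference.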

[10] = tested on: MRC-5SV2 cells; assay: MRC-5SV2 cytotoxicity; format: cell-based, human; conditions: read-out: MRC-5 CC50, 3 days incubation
How it was run: as §1

With Cc1ncnc2c1c(Cl)cn2[C@@H]1O[C@H](CO)[C@@H](O)[C@H]1O [compound 7] the EC50 [1] was 3.61 ± 1.24 µM, the EC50 [2] was 4.78 ± 2.19 µM and the EC50 [3] was 0.84 ± 0.63 µM. For the same compound, the CC50 at 3 days [4] was 54.8 ± 2.52 µM, the CC50 at 5 days [5] was > 64 µM and the CC50 [6] was 32 µM. The remaining at 0 h ([7]; CYP – NADPH (Phase-I)) was 100%, the remaining at 0.25 h ([7]; CYP – NADPH (Phase-I)) was 95% and the remaining at 0.5 h ([7]; CYP – NADPH (Phase-I)) was 93%. For the same compound, the remaining at 1 h ([7]; CYP – NADPH (Phase-I)) was 93%, the remaining at 0 h ([7]; UGT Enz. (Phase-II)) was 100% and the remaining at 0.25 h ([7]; UGT Enz. (Phase-II)) was 96%. It also gave a remaining at 0.5 h ([7]; UGT Enz. (Phase-II)) of 100%, a remaining at 1 h ([7]; UGT Enz. (Phase-II)) of 102% and a remaining at 0 h ([8]; CYP – NADPH (Phase-I)) of 100%. It also gave a remaining at 0.25 h ([8]; CYP – NADPH (Phase-I)) of 96%, a remaining at 0.5 h ([8]; CYP – NADPH (Phase-I)) of 97% and a remaining at 1 h ([8]; CYP – NADPH (Phase-I)) of 96%. For the same compound, the remaining at 0 h ([8]; UGT Enz. (Phase-II)) was 100%, the remaining at 0.25 h ([8]; UGT Enz. (Phase-II)) was 102% and the remaining at 0.5 h ([8]; UGT Enz. (Phase-II)) was 97%. For the same compound, the remaining at 1 h ([8]; UGT Enz. (Phase-II)) was 96%.
With CCc1cn([C@@H]2O[C@H](CO)[C@@H](O)[C@H]2O)c2ncnc(C)c12 [compound 13] the EC50 [1] was 2.54 ± 0.47 µM, the “fold improved activity against L. infantum compared to the 7-methyl analogue 9” value [9] was 8 fold and the EC50 [2] was 0.75 ± 0.18 µM. For the same compound, the EC50 [3] was 0.43 ± 0.06 µM, the CC50 at 3 days [4] was > 64 µM and the CC50 at 5 days [5] was > 64 µM. It also gave a remaining at 0 h ([7]; CYP – NADPH (Phase-I)) of 100%, a remaining at 0.25 h ([7]; CYP – NADPH (Phase-I)) of 93% and a remaining at 0.5 h ([7]; CYP – NADPH (Phase-I)) of 102%. It also gave a remaining at 1 h ([7]; CYP – NADPH (Phase-I)) of 91%, a remaining at 0 h ([7]; UGT Enz. (Phase-II)) of 100% and a remaining at 0.25 h ([7]; UGT Enz. (Phase-II)) of 101%. The remaining at 0.5 h ([7]; UGT Enz. (Phase-II)) was 103%, the remaining at 1 h ([7]; UGT Enz. (Phase-II)) was 108% and the remaining at 0 h ([8]; CYP – NADPH (Phase-I)) was 100%. It also gave a remaining at 0.25 h ([8]; CYP – NADPH (Phase-I)) of 89%, a remaining at 0.5 h ([8]; CYP – NADPH (Phase-I)) of 92% and a remaining at 1 h ([8]; CYP – NADPH (Phase-I)) of 96%. It also gave a remaining at 0 h ([8]; UGT Enz. (Phase-II)) of 100%, a remaining at 0.25 h ([8]; UGT Enz. (Phase-II)) of 105% and a remaining at 0.5 h ([8]; UGT Enz. (Phase-II)) of 102%. The remaining at 1 h ([8]; UGT Enz. (Phase-II)) was 96%.
In the case of CCc1cn([C@@H]2O[C@H](CO)[C@@H](O)[C@H]2O)c2ncnc(N)c12 [compound 39, 7-ethyl-7-deazaadenosine], the EC50 [1] is reported as 0.99 ± 0.25 µM, the EC50 [2] is reported as 0.65 ± 0.02 µM and the EC50 [3] is reported as 0.5 ± 0.03 µM. The CC50 at 3 days [4] was 50.4 µM, the CC50 [10] was > 64 µM and the CC50 at 5 days [5] was > 64 µM.
With CCOc1ncnc2c1c(CC)cn2[C@@H]1O[C@H](CO)[C@@H](O)[C@H]1O [compound 42] the EC50 [1] was 7.71 ± 0.91 µM, the EC50 [2] was 1.25 ± 0.06 µM and the EC50 [3] was 2.06 ± 0.51 µM. The CC50 at 3 days [4] was 52.5 µM, the CC50 [10] was > 64 µM and the CC50 at 5 days [5] was > 64 µM.
